ChEMBL document CHEMBL2046422, “Structure-activity relationship of nonacidic quinazolinone inhibitors of human microsomal prostaglandin synthase 1 (mPGES 1)” (J Med Chem, 2012)

How the values were obtained:
[1] = biological target: T1, Prostaglandin E synthase (Mus musculus) (UniProt Q9JM51); assay: Inhibition of mPGES-1 derived from LPS stimulated mouse RAW264.7 cells microsomal fraction using PGH2 as substrate at 1 uM preincubated for 30 mins prior to substrate addition measured after 1 min by LC-MS/MS analysis relative to control
T1 sequence (whole entry): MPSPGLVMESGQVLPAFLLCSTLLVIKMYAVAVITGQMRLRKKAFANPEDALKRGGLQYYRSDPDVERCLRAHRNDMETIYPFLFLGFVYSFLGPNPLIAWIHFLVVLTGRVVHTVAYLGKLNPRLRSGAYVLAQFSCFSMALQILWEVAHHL
In short: (§1)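 Microsomes came from RAW 264.7 cells stimulated with LPS for 16 h. They were prepared by sonication and ultracentrifugation in 0.1 M potassium phosphate, pH 7.4, with GSH and protease inhibitors, and resuspended with 2.5 mM GSH; protein was measured by Bradford. Compound was tested at the stated final concentration. PGE₂ was quantified by LC-MS/MS after solid-phase extraction with PGE₂-d₄/PGD₂-d₄ standards; SEM, n ≥ 3.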

[2] = biological target: T1, Prostaglandin E synthase (Mus musculus); assay: Inhibition of mPGES-1 derived from LPS stimulated mouse NIH3T3 cells microsomal fraction using PGH2 as substrate at 1 uM preincubated for 30 mins prior to substrate addition measured after 1 min by LC-MS/MS analysis relative to control
[3] = biological target: T2, Prostaglandin G/H synthase 1 (Ovis aries) (UniProt P05979); assay: Inhibition of ovine COX1-mediated PGE2 synthesis using PGH2 as substrate at 1 uM by LC-MS/MS analysis relative to control
T2 sequence (whole entry): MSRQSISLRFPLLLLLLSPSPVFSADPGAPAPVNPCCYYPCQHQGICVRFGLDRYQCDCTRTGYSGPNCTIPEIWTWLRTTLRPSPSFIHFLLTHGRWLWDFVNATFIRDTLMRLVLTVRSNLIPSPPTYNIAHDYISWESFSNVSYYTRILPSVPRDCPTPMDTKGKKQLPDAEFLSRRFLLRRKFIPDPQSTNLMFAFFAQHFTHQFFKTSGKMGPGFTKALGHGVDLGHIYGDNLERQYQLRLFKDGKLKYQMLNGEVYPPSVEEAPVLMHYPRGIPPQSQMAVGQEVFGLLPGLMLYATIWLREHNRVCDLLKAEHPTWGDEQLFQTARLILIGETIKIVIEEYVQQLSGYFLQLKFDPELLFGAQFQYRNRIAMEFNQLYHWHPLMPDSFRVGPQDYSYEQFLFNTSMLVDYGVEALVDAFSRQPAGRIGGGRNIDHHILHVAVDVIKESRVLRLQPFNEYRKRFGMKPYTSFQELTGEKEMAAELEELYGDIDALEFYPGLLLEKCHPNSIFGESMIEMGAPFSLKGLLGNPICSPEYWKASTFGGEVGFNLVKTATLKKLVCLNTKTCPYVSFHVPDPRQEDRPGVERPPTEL
In short: (§2)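 Direct enzyme test with a COX inhibitor screening kit, run per the kit protocol: COX-1 was ovine, COX-2 human recombinant. […] Prostaglandins were quantified by LC-MS/MS after solid-phase extraction. Mean of n ≥ 3.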

[4] = biological target: T3, Prostaglandin G/H synthase 2 (Homo sapiens) (UniProt P35354); assay: Inhibition of human recombinant COX2-mediated PGE2 synthesis using PGH2 as substrate at 1 uM by LC-MS/MS analysis relative to control; in short: as §2
T3 sequence (whole entry): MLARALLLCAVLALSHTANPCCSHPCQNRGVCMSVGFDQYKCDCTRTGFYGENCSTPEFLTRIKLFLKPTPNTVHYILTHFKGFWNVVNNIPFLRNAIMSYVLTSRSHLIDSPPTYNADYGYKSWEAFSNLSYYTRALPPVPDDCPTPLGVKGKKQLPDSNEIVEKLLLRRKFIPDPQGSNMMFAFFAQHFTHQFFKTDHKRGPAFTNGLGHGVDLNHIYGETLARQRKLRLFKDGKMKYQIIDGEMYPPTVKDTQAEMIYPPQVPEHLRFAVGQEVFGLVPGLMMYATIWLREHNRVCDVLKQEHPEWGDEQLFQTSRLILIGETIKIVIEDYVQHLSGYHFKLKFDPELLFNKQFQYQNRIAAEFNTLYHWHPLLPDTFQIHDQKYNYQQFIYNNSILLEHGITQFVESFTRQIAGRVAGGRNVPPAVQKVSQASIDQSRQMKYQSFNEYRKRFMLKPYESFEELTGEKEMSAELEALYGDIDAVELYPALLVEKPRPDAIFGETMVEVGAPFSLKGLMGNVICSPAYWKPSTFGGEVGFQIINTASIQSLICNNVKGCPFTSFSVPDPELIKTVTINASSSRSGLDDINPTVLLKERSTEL

[5] = tested on: HeLa; assay: Cytotoxicity against IL1beta and TNFalpha-stimulated human HeLa cells at 1 to 10 uM after 24 hrs by WST1 assay; assay type: cell-based
In short: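 HeLa cells were seeded at 3 × 10³ per well and grown 24 h at 37 °C. They were then stimulated with IL-1β (1 ng/mL) + TNFα (5 ng/mL) while treated with compound at 1, 10 or 100 μM, or DMSO, for 24 h. WST-1 was added for 90–150 min and absorbance read at 450 nm against 620 nm. Viability is percent of DMSO control, SEM, n ≥ 3.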

[6] = biological target: Prostaglandin G/H synthase 1 (Homo sapiens) (UniProt P23219); assay: Inhibition of COX1 in human whole blood assessed as residual TXB2 level at 10 uM after 1 hr by LC-MS/MS analysis relative to control
In short: (§3)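 Human venous blood was drawn without additives, and compound was added. Samples clotted at 37 °C for 1 h; negative controls were chilled on ice at once. After 5 min on ice, plasma was separated at 4 °C. It was mixed with H₃PO₄, EDTA, BHT and deuterated internal standards, then put through solid-phase extraction. TXB₂ and PGD₂ were measured by LC-MS/MS, relative to vehicle-treated blood.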

[7] = biological target: Prostaglandin G/H synthase 1 (Homo sapiens) (UniProt P23219); assay: Inhibition of COX1 in human whole blood assessed as residual PGD2 level at 10 uM after 1 hr by LC-MS/MS analysis relative to control; in short: as §3
[8] = biological target: T3, Prostaglandin G/H synthase 2 (Homo sapiens); assay: Inhibition of COX2 in LPS-stimulated human whole blood assessed as residual PGE2 level at 100 uM preincubated for 15 mins prior to LPS-stimulation measured after 24 hrs by LC-MS/MS analysis relative to control
In short: (§4)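 Human whole blood received compound in DMSO plus acetylsalicylic acid (10 μg/mL) to block COX-1, 15 min at 37 °C. LPS (10 μg/mL final) in autologous plasma was added to induce COX-2/mPGES-1, and blood was incubated 24 h at 37 °C. Samples were chilled on ice 5 min, and plasma prostaglandins were extracted by solid-phase extraction and quantified by LC-MS/MS. Values are relative to vehicle.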

[9] = biological target: T4, 5-lipoxygenase/FLAP (Homo sapiens) (UniProt P09917+P20292); assay: Inhibition of 5-lipoxygenase/FLAP in calcium ionophore-stimulated human whole blood assessed as residual LTB4 level at 10 uM preincubated for 15 mins prior to calcium ionophore-stimulation measured after 15 mins by LC-MS/MS analysis; assay type: protein-complex assay
In short: (§5)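 Heparinized human whole blood (500 μL) was preincubated with compound for 15 min at 37 °C. It was then stimulated with 20 μM calcium ionophore A23187 in autologous plasma for 15 min at 37 °C and chilled on ice for 5 min. Plasma was collected by centrifugation at 4 °C. Eicosanoids were recovered by liquid–liquid extraction with deuterated internal standards and quantified by LC-MS/MS (MRM). Levels are relative to vehicle-treated blood.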

[10] = biological target: T3, Prostaglandin G/H synthase 2 (Homo sapiens); assay: Inhibition of COX2 in LPS-stimulated human whole blood assessed as residual PGF2alpha level at 100 uM preincubated for 15 mins prior to LPS-stimulation measured after 24 hrs by LC-MS/MS analysis relative to control; in short: as §4
[11] = biological target: T4, 5-lipoxygenase/FLAP (Homo sapiens); assay: Inhibition of 5-lipoxygenase/FLAP in calcium ionophore-stimulated human whole blood assessed as residual 12(s)HETE level at 10 uM preincubated for 15 mins prior to calcium ionophore-stimulation measured after 15 mins by LC-MS/MS analysis; assay type: protein-complex assay; in short: as §5
[12] = biological target: T4, 5-lipoxygenase/FLAP (Homo sapiens); assay: Inhibition of 5-lipoxygenase/FLAP in calcium ionophore-stimulated human whole blood assessed as 5(s)HETE level at 10 uM preincubated for 15 mins prior to calcium ionophore-stimulation measured after 15 mins by LC-MS/MS analysis; assay type: protein-complex assay; set-up: scale not given: the % may be the effect or the level left; in short: as §5
[13] = biological target: T4, 5-lipoxygenase/FLAP (Homo sapiens); assay: Inhibition of 5-lipoxygenase/FLAP in calcium ionophore-stimulated human whole blood assessed as residual 15(s)HETE level at 10 uM preincubated for 15 mins prior to calcium ionophore-stimulation measured after 15 mins by LC-MS/MS analysis; assay type: protein-complex assay; in short: as §5
[14] = biological target: T4, 5-lipoxygenase/FLAP (Homo sapiens); assay: Inhibition of 5-lipoxygenase/FLAP in calcium ionophore-stimulated human whole blood assessed as residual (+/-)11HETE level at 10 uM preincubated for 15 mins prior to calcium ionophore-stimulation measured after 15 mins by LC-MS/MS analysis; assay type: protein-complex assay; in short: as §5
[15] = biological target: T5, Prostaglandin E synthase (Homo sapiens) (UniProt O14684); assay: Inhibition of mPGES-1 derived from IL1beta and TNFalpha stimulated human HeLa cells microsomal fraction using PGH2 as substrate at 1 uM preincubated for 30 mins prior to substrate addition measured after 1 min by LC-MS/MS analysis relative to control
T5 sequence (whole entry): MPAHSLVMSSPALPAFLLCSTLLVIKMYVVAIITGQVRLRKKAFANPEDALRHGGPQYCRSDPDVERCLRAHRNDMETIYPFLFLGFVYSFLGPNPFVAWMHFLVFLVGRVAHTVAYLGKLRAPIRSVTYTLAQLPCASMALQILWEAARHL
In short: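 Microsomes were pelleted by ultracentrifugation and resuspended in buffer with 2.5 mM GSH; protein was measured by Bradford. PGE₂ was read by LC-MS/MS after solid-phase extraction with deuterated standards; n ≥ 3.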

[16] = biological target: T6, Prostaglandin E synthase (Homo sapiens, UniProt O14684); assay: Inhibition of human recombinant mPGES-1
T6 sequence (O14684 whole entry): T5 sequence (whole entry)

[17] = Inhibition of rat recombinant mPGES-1
[18] = biological target: T1, Prostaglandin E synthase (Mus musculus); assay: Inhibition of mPGES-1 derived from LPS stimulated mouse RAW264.7 cells microsomal fraction using PGH2 as substrate at 5 uM preincubated for 30 mins prior to substrate addition measured after 1 min by LC-MS/MS analysis relative to control; in short: as §1
[19] = biological target: T1, Prostaglandin E synthase (Mus musculus); assay: Inhibition of mPGES-1 derived from LPS stimulated mouse NIH3T3 cells microsomal fraction using PGH2 as substrate at 5 uM preincubated for 30 mins prior to substrate addition measured after 1 min by LC-MS/MS analysis relative to control

Sequence of Prostaglandin G/H synthase 1 (Homo sapiens) (P23219 whole entry): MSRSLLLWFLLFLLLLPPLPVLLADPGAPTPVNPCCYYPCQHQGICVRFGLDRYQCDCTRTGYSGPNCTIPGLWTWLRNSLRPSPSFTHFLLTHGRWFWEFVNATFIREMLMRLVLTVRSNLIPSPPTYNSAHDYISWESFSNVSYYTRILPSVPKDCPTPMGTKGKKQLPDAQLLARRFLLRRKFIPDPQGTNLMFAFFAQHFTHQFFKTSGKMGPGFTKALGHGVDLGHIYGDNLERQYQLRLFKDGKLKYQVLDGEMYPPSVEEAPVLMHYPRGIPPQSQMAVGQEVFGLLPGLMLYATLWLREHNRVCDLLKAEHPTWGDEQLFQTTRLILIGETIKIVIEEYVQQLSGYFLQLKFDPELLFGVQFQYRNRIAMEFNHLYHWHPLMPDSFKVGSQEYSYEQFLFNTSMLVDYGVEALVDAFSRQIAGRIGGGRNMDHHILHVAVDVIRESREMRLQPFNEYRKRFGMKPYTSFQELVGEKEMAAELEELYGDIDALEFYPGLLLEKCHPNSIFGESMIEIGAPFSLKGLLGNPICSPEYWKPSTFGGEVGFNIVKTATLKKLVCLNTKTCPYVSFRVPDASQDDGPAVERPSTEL

`CCCc1nc2ccc(NC(=O)c3ccccc3Cl)cc2c(=O)n1Cc1ccccc1Cl` gave an inhibition [1] of 15.2%, an inhibition [2] of 6.6% and an inhibition [3] of 16.1%. The inhibition [4] was under 0%, the Activity [5] was “Non-toxic” and the Activity [6] was 86.1%. For the same compound, the Activity [7] was 89%, the Activity [8] was 34.2% and the Activity [9] was 91.3%. The Activity [10] was 73.4%, the Activity [11] was 82.7% and the Activity [12] was 88.1%. For the same compound, the Activity [13] was 78.3% and the Activity [14] was 75.4%.
With `O=C1NC(c2ccccc2Cl)Oc2ccccc21` (stereo not given) the inhibition [15] was under 0%.
`CCCc1nc2ccc(NC(=O)c3ccc(Cl)cc3)cc2c(=O)n1Cc1ccc(-c2cccc(Cl)c2)cc1` showed an inhibition [15] of 14.7%.
For `CCCc1nc2ccc(NC(=O)C3CC3)cc2c(=O)n1Cc1ccc(-c2cccc(OC)c2)cc1`, the inhibition [15] was 15.9%.
`O=C(Nc1ccc(-c2ccc(Cl)c(Cl)c2)cc1)C1=C(O)c2ccccc2S(=O)(=O)N1` showed an IC50 [16] of 16.5 nM and an IC50 [17] of 1080 nM.
Work on `CCCc1nc2ccc(NC(=O)c3ccccc3)cc2c(=O)n1Cc1ccc(-c2cccc(Cl)c2)cc1` yielded an inhibition [15] of 15.3%.
`Cc1nc2ccc(NC(=O)c3ccccc3Cl)cc2c(=O)n1Cc1ccc(-c2cccc(Cl)c2)cc1` showed an inhibition [15] of 41.9%.
In the case of `CCCCCCC(Sc1nc(Cl)cc(Nc2cccc(C)c2C)n1)C(=O)O` (stereo not given), the inhibition [18] is reported as 66.2% and the inhibition [19] is reported as 62.9%.
Work on `O=C(Cn1cnc2ccccc2c1=O)Nc1ccccc1Cl` yielded an inhibition [15] of under 0%.
`O=C(Nc1ccc2nc(C3CC3)n(Cc3ccccc3)c(=O)c2c1)c1cccnc1` gave an inhibition [15] of under 0%.
